Experimental data: ChEMBL document CHEMBL2057190, “Short synthesis and antimalarial activity of fagaronine” (Bioorg Med Chem, 2012)

Assays:
Vero = experiment: Cytotoxicity against african green monkey Vero cells; format: cell-based; details: Chlorocebus sabaeus
Mus musculus = experiment: Toxicity in CD mouse infected with Plasmodium venckei petteri at 10 mg/kg/day, ip administered from day 0 to day 3; format: organism-based; design: route intraperitoneal; details: in vivo
In short: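 CD female mice infected with 10⁶ P. vinckei petteri-infected red cells were given drug ip daily on days 0–3 and observed for signs of acute toxicity. Survival was followed for 13 days post-infection.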

[1] = test system: Plasmodium vinckei petteri; experiment: Antiplasmodial activity Plasmodium vinckei petteri infected in CD mouse assessed as survival of infected mouse at 1 mg/kg/day, ip administered from day 0 to day 3 and measured on day 4 (reference value: 9.5 days); format: functional; details: route intraperitoneal
[2] = test system: Plasmodium vinckei petteri; experiment: Antiplasmodial activity Plasmodium vinckei petteri infected in CD mouse assessed as survival of infected mouse at 10 mg/kg/day, ip administered from day 0 to day 3 and measured on day 4 (reference value: 9.5 days); format: functional; details: route intraperitoneal
Plasmodium falciparum [3] = experiment: Antiplasmodial activity against chloroquine-resistant Plasmodium falciparum FcM29 assessed as [3H]hypoxanthine incorporation after 48 hrs; format: functional, organism-based
In short: (§1)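 P. falciparum was cultured per Trager–Jensen with modifications and synchronised by magnetic concentration plus 5% sorbitol lysis. Cultures, mostly at ring stage, were exposed to increasing drug dilutions in triplicate for 48 h. Growth was measured by [³H]-hypoxanthine incorporation to give IC₅₀. Values are means of two independent experiments run in triplicate.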

[4] = Selectivity ratio of IC50 for african green monkey Vero cells to IC50 for […] Plasmodium falciparum FcB1/ Columbia; format: ADME, cell-based; details: read-out: Ratio IC50
In short: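 Selectivity index = Vero IC₅₀ / FcB1 IC₅₀. Vero cells were grown as for P. falciparum but with 10% foetal calf serum in place of 5% human serum, exposed to increasing concentrations for 48 h, and growth read by [³H]-hypoxanthine incorporation against untreated wells (100%). Doxorubicin served as control.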

[5] = test system: Plasmodium vinckei petteri; experiment: Antiplasmodial activity Plasmodium vinckei petteri infected in CD mouse assessed as survival of infected mouse at 2.5 mg/kg/day, ip administered from day 0 to day 3 and measured on day 4 (reference value: 9.5 days); format: functional; details: route intraperitoneal
[6] = test system: Plasmodium vinckei petteri; experiment: Antiplasmodial activity Plasmodium vinckei petteri infected in CD mouse assessed as suppression of parasitaemia at 1 mg/kg/day, ip administered from day 0 to day 3 and measured on day 4 by Giemsa staining relative to control; format: functional; details: route intraperitoneal
In short: (§2)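 Female CD mice (mean weight 20 2 g) were infected on day 0 with 10⁶ P. vinckei petteri-infected red cells in RPMI. Groups of five received drug intraperitoneally daily from day 0 to 3. On day 4, parasitaemia was counted on Giemsa-stained smears (at least 5000 erythrocytes). Inhibition % = (control − treated)/control × 100, with RPMI-only mice as controls. ED₅₀ was taken as the dose giving 50% inhibition.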

Plasmodium falciparum [7] = experiment: Antiplasmodial activity against chloroquine-resistant Plasmodium falciparum FcB1/Columbia assessed as [3H]hypoxanthine incorporation after 48 hrs; format: functional, organism-based; in short: as §1
[8] = test system: Plasmodium vinckei petteri; experiment: Antiplasmodial activity Plasmodium vinckei petteri infected in CD mouse assessed as suppression of parasitaemia at 10 mg/kg/day, ip administered from day 0 to day 3 and measured on day 4 by Giemsa staining relative to control; format: functional; details: route intraperitoneal; in short: as §2
[9] = test system: Plasmodium vinckei petteri; experiment: Antiplasmodial activity Plasmodium vinckei petteri infected in ip dosed CD mouse assessed as suppression of parasitaemia administered from day 0 to day 3 and measured on day 4 by Giemsa staining; format: functional; in short: as §2
Plasmodium falciparum [10] = experiment: Antiplasmodial activity against chloroquine-sensitive Plasmodium falciparum 3D7 assessed as [3H]hypoxanthine incorporation after 48 hrs; format: functional, organism-based; in short: as §1
[11] = test system: Plasmodium vinckei petteri; experiment: Antiplasmodial activity Plasmodium vinckei petteri infected in CD mouse assessed as suppression of parasitaemia at 2.5 mg/kg/day, ip administered from day 0 to day 3 and measured on day 4 by Giemsa staining relative to control; format: functional; details: route intraperitoneal; in short: as §2
[12] = test system: Plasmodium vinckei petteri; experiment: Antiplasmodial activity Plasmodium vinckei petteri infected in CD mouse assessed as survival of infected mouse at 5 mg/kg/day, ip administered from day 0 to day 3 and measured on day 4 (reference value: 9.5 days); format: functional; details: route intraperitoneal
[13] = test system: Plasmodium vinckei petteri; experiment: Antiplasmodial activity Plasmodium vinckei petteri infected in CD mouse assessed as suppression of parasitaemia at 5 mg/kg/day, ip administered from day 0 to day 3 and measured on day 4 by Giemsa staining relative to control; format: functional; details: route intraperitoneal; in short: as §2

| SMILES | IC50 (Vero) | Activity (Mus musculus) | MSD [1] | MSD [2] | IC50 (Plasmodium falciparum [3]) | selectivity ratio [4] | MSD [5] | inhibition in vivo at 1 mg/kg/day [6] | IC50 (Plasmodium falciparum [7]) | inhibition in vivo at 10 mg/kg/day [8] | ED50 [9] | IC50 (Plasmodium falciparum [10]) | inhibition in vivo at 2.5 mg/kg/day [11] | MSD [12] | inhibition in vivo at 5 mg/kg/day [13] |
| --- | --- | --- | --- | --- | --- | --- | --- | --- | --- | --- | --- | --- | --- | --- | --- |
| COc1cccc2c1C(=O)c1c(O)c3c(c(O)c1C2=O)C[C@@](O)(C(=O)CO)C[C@@H]3O[C@H]1C[C@H](N)[C@H](O)[C@H](C)O1 [DOXORUBICIN] | 6400 nM |  |  |  |  |  |  |  |  |  |  |  |  |  |  |
| COc1cc2c(ccc3c4cc(OC)c(OC)cc4c[n+](C)c23)cc1O.[I-] [FAGARONINE IODIDE] | > 21000 nM | Non-toxic | 8.6 days | >13 days | 7.4 nM | > 1400 | 11.5 days | 4.8% | 14.9 nM | 91.5% | 6 mg/kg/day | 7.6 nM | 27% | 10.7 days | 38.1% |
| CCN(CC)CCCC(C)Nc1ccnc2cc(Cl)ccc12 (configuration not stated) [CHLOROQUINE] | > 50000 nM |  | 9.5 days | >13 days |  |  |  | 3.2% |  | 94.8% | 5.5 mg/kg/day |  |  |  |  |
